According to ChEMBL document CHEMBL3407439, “A facile and novel synthesis of N(2)-, C(6)-substituted pyrazolo[3,4-d]pyrimidine-4 carboxylate derivatives as adenosine receptor antagonists” (Eur J Med Chem, 2015):

What was measured:
Adenosine receptor A1 = target: T1, Adenosine receptor A1 (Homo sapiens, UniProt P30542); assay: Displacement of [3H]CCPA from human adenosine A1 receptor expressed in CHO cells by Top Count analysis; type: cell-based
T1 sequence (P30542 whole entry): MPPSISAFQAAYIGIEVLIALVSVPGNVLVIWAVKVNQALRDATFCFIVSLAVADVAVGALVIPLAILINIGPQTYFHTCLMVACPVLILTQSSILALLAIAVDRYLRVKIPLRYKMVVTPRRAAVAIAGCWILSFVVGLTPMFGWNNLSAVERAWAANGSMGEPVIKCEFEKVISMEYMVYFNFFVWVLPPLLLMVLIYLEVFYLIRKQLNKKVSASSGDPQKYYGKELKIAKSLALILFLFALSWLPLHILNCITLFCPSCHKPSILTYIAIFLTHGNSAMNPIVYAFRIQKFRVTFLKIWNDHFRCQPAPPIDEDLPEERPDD
Method in brief: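 Tritiated-radioligand competition binding at hA1 receptor, 3 h at room temperature; nonspecific binding with 1 mM theophylline. Separation by GF/B glass-fibre filtration, filter radioactivity counted by scintillation (57% efficiency). Ki from competition curves by nonlinear curve fitting.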

Adenosine receptor A2a = Adenosine receptor A2a (Homo sapiens, UniProt P29274); assay: Displacement of [3H]NECA from human adenosine A2A receptor expressed in CHO cells by Top Count analysis; type: cell-based
Sequence of Adenosine receptor A2a (P29274 whole entry): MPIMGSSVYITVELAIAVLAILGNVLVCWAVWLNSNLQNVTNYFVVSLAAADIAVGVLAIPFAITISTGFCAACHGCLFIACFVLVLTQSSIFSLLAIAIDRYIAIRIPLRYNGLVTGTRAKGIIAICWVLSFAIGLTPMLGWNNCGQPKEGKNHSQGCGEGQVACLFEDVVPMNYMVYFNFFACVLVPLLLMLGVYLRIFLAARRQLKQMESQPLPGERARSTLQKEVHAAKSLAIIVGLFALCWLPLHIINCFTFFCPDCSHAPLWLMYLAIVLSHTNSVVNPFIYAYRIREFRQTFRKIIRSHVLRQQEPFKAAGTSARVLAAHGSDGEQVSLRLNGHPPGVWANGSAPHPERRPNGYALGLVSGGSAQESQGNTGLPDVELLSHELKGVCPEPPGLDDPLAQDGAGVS

Adenosine receptor A2b = target: T2, Adenosine receptor A2b (Homo sapiens, UniProt P29275); assay: Antagonist activity at human adenosine A2B receptor expressed in CHO cells assessed as inhibition of NECA-induced adenylyl cyclase activity; type: functional, cell-based
T2 sequence (P29275 whole entry): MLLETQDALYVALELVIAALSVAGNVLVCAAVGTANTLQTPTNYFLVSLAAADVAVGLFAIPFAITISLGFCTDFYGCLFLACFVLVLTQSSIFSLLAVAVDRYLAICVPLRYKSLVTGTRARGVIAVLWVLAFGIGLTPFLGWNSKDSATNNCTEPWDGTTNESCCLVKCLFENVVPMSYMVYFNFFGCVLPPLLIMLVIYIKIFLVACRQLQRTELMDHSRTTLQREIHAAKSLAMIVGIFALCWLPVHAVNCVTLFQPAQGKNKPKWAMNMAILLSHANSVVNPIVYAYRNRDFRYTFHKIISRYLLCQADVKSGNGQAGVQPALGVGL
Method in brief: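 Membranes from CHO cells transfected with hA2B receptor incubated 20 min with 100 nM NECA, 150,000 cpm [α-32P]ATP and varying antagonist concentrations, in mixture lacking EGTA and NaCl. Ki derived from concentration-dependent inhibition of NECA-stimulated adenylyl cyclase activity; n = 3–6.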

Adenosine receptor A3 = target: T3, Adenosine receptor A3 (Homo sapiens, UniProt P0DMS8); assay: Displacement of [3H]HEMADO from human adenosine A3 receptor expressed in CHO cells by Top Count analysis; type: cell-based
T3 sequence (P0DMS8 whole entry): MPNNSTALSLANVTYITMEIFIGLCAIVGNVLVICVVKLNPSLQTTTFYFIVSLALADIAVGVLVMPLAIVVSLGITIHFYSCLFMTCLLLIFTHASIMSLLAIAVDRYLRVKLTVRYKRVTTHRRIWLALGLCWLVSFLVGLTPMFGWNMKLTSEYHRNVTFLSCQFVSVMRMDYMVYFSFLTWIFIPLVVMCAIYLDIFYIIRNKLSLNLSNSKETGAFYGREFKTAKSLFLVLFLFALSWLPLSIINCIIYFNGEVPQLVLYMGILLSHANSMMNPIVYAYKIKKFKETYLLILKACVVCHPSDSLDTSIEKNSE
Method in brief: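 Competition against [3H]HEMADO binding at hA3 receptor in CHO cells, 3 h at room temperature; nonspecific binding defined with 100 µM R-PIA.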

[1] = target: Adenosine receptors; A1 & A3 (Homo sapiens) (UniProt P30542+P0DMS8); assay: Selectivity ratio of Ki for human adenosine A1 receptor to Ki for human adenosine A3 receptor
Homo sapiens = species: Homo sapiens; assay: Selectivity ratio of Ki for human adenosine A2A receptor to Ki for human adenosine A3 receptor

Row | Compound | Ki (Adenosine receptor A1) [µM] | Ki (Adenosine receptor A2a) [µM] | Ki (Adenosine receptor A2b) [µM] | Ki (Adenosine receptor A3) [µM] | Ratio Ki [1] | Ratio Ki (Homo sapiens)
1 | CCOC(=O)c1nc(N)nc2nn(CCc3ccccc3)cc12 | 3.5 | 4.8 | 60 | 18.1 | 0.19 | 0.26
2 | CCOC(=O)c1nc(NC(=O)c2ccccc2)nc2nn(CCc3ccccc3)cc12 | 5.1 | 3.7 | > 10 | 12.2 | 0.41 | 0.3
3 | CCOC(=O)c1nc(N(C(=O)c2ccccc2)C(=O)c2ccccc2)nc2nn(CCc3ccccc3)cc12 | > 100 | > 100 | > 20 | > 100 | – | –
4 | CCOC(=O)c1nc(NC(=O)c2ccc(Br)cc2)nc2nn(CCc3ccccc3)cc12 | 2.6 | 4.2 | > 20 | 3.6 | 0.72 | 1.2
5 | CCOC(=O)c1nc(NC(=O)c2ccccc2)nc2nn(C)cc12 | 14 | 16.1 | > 20 | > 100 | < 0.14 | < 0.16
6 | CCOC(=O)c1nc(NC(=O)c2ccc(C)cc2)nc2nn(C(C)C)cc12 | 0.7 | 2.3 | > 20 | 28 | 0.02 | 0.1
7 | CCOC(=O)c1nc(NC(=O)Cc2ccccc2)nc2nn(CCc3ccccc3)cc12 | 0.6 | 2.4 | > 10 | 10.4 | 0.05 | 0.2
8 | CCOC(=O)c1nc(NC(=O)Cc2ccccc2)nc2nn(C)cc12 | 5.9 | 7.3 | > 20 | 14.6 | 0.4 | 0.5
9 | CCOC(=O)c1nc(NC(=O)Cc2ccccc2)nc2nn(C(C)C)cc12 | 0.6 | 8.8 | > 10 | 13.3 | 0.04 | 0.66
10 | CCOC(=O)c1nc(NC(=O)c2ccc(F)cc2)nc2nn(C)cc12 | > 100 | 11.5 | > 20 | > 100 | – | < 0.14
11 | CCOC(=O)c1nc(NC(=O)c2ccc(F)cc2)nc2nn(C(C)C)cc12 | 2.8 | 2.8 | > 20 | 5.7 | 0.5 | 0.5
12 | CCOC(=O)c1nc(NC(=O)c2ccc(C)cc2)nc2nn(CCc3ccccc3)cc12 | > 100 | 6 | > 20 | 3 | > 33 | 2
13 | CCOC(=O)c1nc(N(C(=O)c2ccccc2)C(=O)c2ccccc2)nc2nn(C(C)C)cc12 | 17.7 | > 100 | > 20 | 5.4 | 3.2 | > 18.5
14 | CCOC(=O)c1nc(N(C(=O)c2ccccc2)C(=O)c2ccccc2)nc2nn(C)cc12 | > 100 | > 100 | > 20 | > 100 | – | –
15 | Cn1cc2c(C(N)=O)nc(N)nc2n1 | 10.2 | 3 | > 20 | > 100 | – | –
16 | CCOC(=O)c1nc(NC(=O)c2ccc(C(F)(F)F)cc2)nc2nn(CCc3ccccc3)cc12 | 2.5 | 7.5 | > 20 | 5.8 | 0.5 | 1.3
